From ChEMBL document CHEMBL1140700, “Substituted pyrazoles as hepatoselective HMG-CoA reductase inhibitors: discovery of (3R,5R)-7-[2-(4-fluoro-phenyl)-4-isopropyl-5-(4-methyl-benzylcarbamoyl)-2H-pyrazol-3-yl]-3,5-dihydroxyheptanoic acid (PF-3052334) as a candidate for the treatment of hypercholesterolemia” (J Med Chem, 2008)

Legend:
[1] = system: Cavia porcellus; assay: Reduction of LDL level in chow fed Hartley guinea pig serum at 20 mg/kg/day, po for 7 days relative to rosuvastatin; format: functional, Hartely; parameters: scale not given: the % may be the effect or the level left
Outline: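 Male Hartley guinea pigs (300–500 g) on chow diet 5025, acclimated ≥1 week; vehicle or compound suspension by daily oral gavage at 10 or 20 mpk (n = 8/group) for 7 days; sacrificed 2 h after final dose; LDL cholesterol as mean % change from vehicle group.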

[2] = system: Hepatocyte; assay: Inhibition of cholesterol synthesis in rat hepatocytes; format: functional, cell-based
Outline: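 Frozen rat hepatocytes on collagen-coated wells, 10^5 cells/well, grown 24 h in DMEM/10% FBS/10 mM HEPES. Compound preincubation 4 h, then 1 µCi/mL 14C acetic acid for 4 h more.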

[3] = system: Syrian golden hamster; assay: Inhibition of cholesterol synthesis in Goldern Syrian hamster blood at 10 mg/kg, po after 2 to 4 hrs relative to control; format: functional; details: Mesocricetus auratus, read-out: Inhibition
Outline: (§1)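 Hamsters on chow with 2.5% cholestyramine from 3 days prior; oral gavage of vehicle or compound (10 mpk), n = 8/group. At 2 h (2–4 h arm) or 4 h (4–6 h arm) postdose, i.p. 80 µCi 14C sodium acetate in 0.9% NaCl; euthanized 2 h later, cardiac blood, plasma saponified and extracted, 14C cholesterol counted; % change vs untreated controls.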

[4] = system: L6; assay: Inhibition of cholesterol synthesis in rat L6 cells; format: functional, cell-based
[5] = biological target: T1, 3-hydroxy-3-methylglutaryl-coenzyme A reductase (Rattus norvegicus, UniProt P51639); assay: Inhibition of HMG-CoA reductase in Sprague-Dawley rat liver microsomes; parameters: species or system Microsome
T1 sequence (P51639 whole entry): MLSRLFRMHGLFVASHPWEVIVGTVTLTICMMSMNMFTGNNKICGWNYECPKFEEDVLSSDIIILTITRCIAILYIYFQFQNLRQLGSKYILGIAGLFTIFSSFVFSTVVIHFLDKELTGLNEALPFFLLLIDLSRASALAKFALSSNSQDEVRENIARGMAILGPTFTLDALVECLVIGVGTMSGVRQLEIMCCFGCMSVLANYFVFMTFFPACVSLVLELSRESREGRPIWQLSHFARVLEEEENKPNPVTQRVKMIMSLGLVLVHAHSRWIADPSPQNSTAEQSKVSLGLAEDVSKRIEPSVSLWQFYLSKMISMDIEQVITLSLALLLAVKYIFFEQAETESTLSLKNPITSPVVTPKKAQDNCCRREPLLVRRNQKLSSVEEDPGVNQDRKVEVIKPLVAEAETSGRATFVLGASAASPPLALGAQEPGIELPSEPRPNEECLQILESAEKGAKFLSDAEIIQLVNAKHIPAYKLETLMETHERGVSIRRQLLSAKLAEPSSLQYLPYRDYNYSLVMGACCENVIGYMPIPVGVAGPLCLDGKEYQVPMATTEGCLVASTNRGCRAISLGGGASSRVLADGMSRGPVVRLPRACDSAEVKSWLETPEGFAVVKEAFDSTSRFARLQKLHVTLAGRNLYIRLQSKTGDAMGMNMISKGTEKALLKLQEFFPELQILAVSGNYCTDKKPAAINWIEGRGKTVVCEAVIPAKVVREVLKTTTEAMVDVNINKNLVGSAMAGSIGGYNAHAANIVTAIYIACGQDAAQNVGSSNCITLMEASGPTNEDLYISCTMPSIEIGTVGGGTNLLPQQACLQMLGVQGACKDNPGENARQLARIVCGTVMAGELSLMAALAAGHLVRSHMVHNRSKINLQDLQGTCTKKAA
Outline: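 Rat liver microsomes (35 µg/mL) in 100 mM NaH2PO4, 10 mM imidazole, 10 mM EDTA, preincubated with compound in DMSO 0.5 h on ice; 14C-HMG-CoA (0.024 µCi) with 15 mM NADPH and 25 mM DTT added, 0.75 h at 37 °C. Stopped with HCl, lactonized to mevalonolactone, anion-exchange resin separation, scintillation counting; IC50 by curve fit.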

[6] = system: Hepatocyte; assay: Ratio of IC50 for cholesterol synthesis in rat myocytes to rat hepatocytes; format: functional
[7] = system: Syrian golden hamster; assay: Inhibition of cholesterol synthesis in Golden Syrian hamster blood at 10 mg/kg, po after 4 to 6 hrs relative to control; format: functional; details: Mesocricetus auratus, read-out: Inhibition; outline: as §1
[8] = system: Cavia porcellus; assay: Reduction of LDL level in po dosed Hartley guinea pig plasma after 7 days; format: functional; details: Hartely, 168 h

Row | Compound | Activity [1] [%] | IC50 [2] [nM] | % change in cholesterol synthesis vs control at 10 mg/kg [3] [%] | IC50 [4] [nM] | IC50 [5] [nM] | Ratio IC50 [6] | Percent change in cholesterol synthesis vs control at 10 mg/kg [7] [%] | ED50 [8] [mg/kg]
1 | Cc1cccc(CN(C)C(=O)c2nn(-c3ccc(F)cc3)c(CC[C@@H](O)C[C@@H](O)CC(=O)[O-])c2C(C)C)c1.[Na+] | -15 | 0.6 | -72 | 4800 | 6.1 | 8000 | – | –
2 | CC(C)c1c(C(=O)N(C)Cc2ccc(F)cc2F)nn(-c2ccc(F)cc2)c1CC[C@@H](O)C[C@@H](O)CC(=O)[O-].[Na+] | -32 | 2.1 | -82 | 4400 | 7 | 2100 | -17 | –
3 | CC(C)c1c(C(=O)N(C)Cc2cccc(F)c2F)nn(-c2ccc(F)cc2)c1CC[C@@H](O)C[C@@H](O)CC(=O)[O-].[Na+] | -45 | 0.6 | -81 | 5700 | 9 | 9500 | -22 | –
4 | CC(C)c1c(C(=O)N(C)[C@@H](C)c2ccccc2)nn(-c2ccc(F)cc2)c1CC[C@@H](O)C[C@@H](O)CC(=O)O | – | 3.5 | – | 41000 | – | – | – | –
5 | CC(C)c1c(C(=O)N2CCCC2c2ccccc2)nn(-c2ccc(F)cc2)c1CC[C@@H](O)C[C@@H](O)CC(=O)O (some centres not stated) | – | 4 | – | 130 | 7.3 | – | – | –
6 | CC(C)c1c(C(=O)N2CCCC(c3ccccc3)C2)nn(-c2ccc(F)cc2)c1CC[C@@H](O)C[C@@H](O)CC(=O)O (some centres not stated) | – | 0.4 | -80 | 680 | 1.5 | – | -15 | –
7 | CC(C)c1c(C(=O)N2CCC[C@H](c3ccccc3)C2)nn(-c2ccc(F)cc2)c1CC[C@@H](O)C[C@@H](O)CC(=O)O | – | 0.3 | -78 | – | 2 | – | – | –
8 | COc1ccc(CNC(=O)c2nn(-c3ccc(F)cc3)c(CC[C@@H](O)C[C@@H](O)CC(=O)O)c2C(C)C)cc1 | – | 0.4 | – | 460 | 2.8 | – | – | –
9 | COCc1cccc(CNC(=O)c2nn(-c3ccc(F)cc3)c(CC[C@@H](O)C[C@@H](O)CC(=O)[O-])c2C(C)C)c1.[Na+] | -42 | 0.7 | -71 | 1800 | 7 | 2600 | -19 | –
10 | CC(C)c1c(C(=O)NCc2cccc(C#N)c2)nn(-c2ccc(F)cc2)c1CC[C@@H](O)C[C@@H](O)CC(=O)O | – | 1.4 | – | 2400 | 2.2 | – | – | –
11 | CC(C)c1c(CC[C@@H](O)C[C@@H](O)CC(=O)O)nn(-c2ccc(F)cc2)c1C(=O)NCc1ccccc1 | – | – | – | – | 520 | – | – | –
12 | Cc1ccc(CN(C)C(=O)c2nn(-c3ccc(F)cc3)c(CC[C@@H](O)C[C@@H](O)CC(=O)O)c2C(C)C)cc1 | – | 1.8 | – | 4000 | 9.9 | – | – | –
13 | CC(C)c1c(C(=O)N(C)Cc2ccccc2F)nn(-c2ccc(F)cc2)c1CC[C@@H](O)C[C@@H](O)CC(=O)O | – | 0.5 | -69 | 17000 | 4.8 | – | -30 | –
14 | CCN(Cc1ccccc1)C(=O)c1nn(-c2ccc(F)cc2)c(CC[C@@H](O)C[C@@H](O)CC(=O)O)c1C(C)C | – | 5.5 | – | 4400 | 3.8 | – | – | –
15 | CC(C)c1c(C(=O)N(C)Cc2cccc(F)c2)nn(-c2ccc(F)cc2)c1CC[C@@H](O)C[C@@H](O)CC(=O)O | – | 0.2 | -65 | 6000 | 3.9 | – | – | –
16 | CC(C)c1c(C(=O)N(Cc2ccccc2)C(C)C)nn(-c2ccc(F)cc2)c1CC[C@@H](O)C[C@@H](O)CC(=O)O | – | 10 | – | 9800 | 9.8 | – | – | –
17 | CC(C)c1c(C(=O)N(C)Cc2ccc(F)cc2)nn(-c2ccc(F)cc2)c1CC[C@@H](O)C[C@@H](O)CC(=O)O | – | 0.5 | -71 | 6000 | 6.6 | – | – | –
18 | CC(C)c1c(C(=O)NCc2ccc(C(=O)N(C)C)cc2)nn(-c2ccc(F)cc2)c1CC[C@@H](O)C[C@@H](O)CC(=O)O | – | 23 | – | 21000 | 25 | – | – | –
19 | CC(C)c1c(C(=O)N2CCCCC2c2ccccc2)nn(-c2ccc(F)cc2)c1CC[C@@H](O)C[C@@H](O)CC(=O)O (some centres not stated) | – | 1.1 | – | 330 | 6.1 | – | – | –
20 | COc1ccc(CN(C)C(=O)c2nn(-c3ccc(F)cc3)c(CC[C@@H](O)C[C@@H](O)CC(=O)O)c2C(C)C)cc1 | – | 0.3 | -57 | 5800 | 12 | – | – | –
21 | CC(C)c1c(C(=O)NCc2ccc(F)cc2)nn(-c2ccc(F)cc2)c1CC[C@@H](O)C[C@@H](O)CC(=O)O | – | 0.7 | – | 490 | 3.8 | – | – | –
22 | Cc1ccc(CNC(=O)c2nn(-c3ccc(F)cc3)c(CC[C@@H](O)C[C@@H](O)CC(=O)[O-])c2C(C)C)cc1.[Na+] | -41 | 0.9 | -74 | 730 | 1.9 | 810 | -15 | 3.6
23 | CC(C)c1c(C(=O)N(C)Cc2ccccc2)nn(-c2ccc(F)cc2)c1CC[C@@H](O)C[C@@H](O)CC(=O)[O-].[Na+] | -20 | 0.2 | -61 | 3100 | 5.9 | 16000 | -16 | –
24 | CC(C)c1c(C(=O)NCc2ccccc2)nn(-c2ccc(F)cc2)c1CC[C@@H](O)C[C@@H](O)CC(=O)O | – | 0.3 | – | 100 | 4.7 | – | – | –
25 | COCc1c(C(C)C)nc(C(C)C)c(/C=C/[C@@H](O)C[C@@H](O)CC(=O)O)c1-c1ccc(F)cc1 [CERIVASTATIN] | – | 1.7 | – | 3 | – | – | – | –
